pIC50: −log10 of the molar value. Activity calls are given as the source filed them. No cut-off for these calls is given here.

Broadly, the pIC50 is the IC50 on a negative log10 scale, so that one unit is a factor of ten. Higher therefore signals a small IC50.

The nature of data set [1]: (§1) Cytotoxicity against human MEC1 cells after 48 hrs by MTT assay. The data set is classed as functional, cell-based. To be noted: MEC1, 48 h. A digest of the protocol: (§2)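 Cells seeded at 1 × 10^6 cells/mL. JVM-2, MAVER and HL-60 were grown in RPMI-1640; MEC-1 and MEC-2 were grown in IMDM. Primary cells were grown in RPMI-1640. All media carried 10% FBS, L-glutamine and penicillin/streptomycin. Test agents were added at 3–300 μM, and DCA at 1–30 mM.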

The next data set relates to MEC1. The data set is described as §1. It is filed as functional, cell-based. A digest of the protocol: as §2
Data set [2] can be described thus: (§3) Cytotoxicity against human MEC2 cells after 48 hrs by MTT assay. To be noted: MEC2, 48 h. It is filed as functional, cell-based. An outline of the steps: as §2
A further data set concerns MEC2. The data set is described as §3. It is filed as functional, cell-based. A digest of the protocol: as §2
The subject of data set [3] is JVM-2. Kind of data set: Induction of apoptosis in human JVM2 cells assessed as early apoptotic cells at 300 uM after 48 hrs by annexin V-FITC/PI-staining based FACS analysis (reference value: 1.6%). The data set is classed as functional. A general note: In flow cytometry, cells or beads pass a laser one at a time.
Data set [4] concerns JVM-2. In words: Induction of apoptosis in human JVM2 cells assessed as late apoptotic cells at 300 uM after 48 hrs by annexin V-FITC/PI-staining based FACS analysis (reference value: 11%). It is filed as functional.
A short description of data set [5]: Induction of apoptosis in human primary B-CLL cells assessed as early apoptotic cells at 300 uM after 48 hrs by annexin V-FITC/PI-staining based FACS analysis (reference value: 10.7%). It is filed as functional.
Data set [6] can be described thus: Induction of apoptosis in human primary B-CLL cells assessed as late apoptotic cells at 300 uM after 48 hrs by annexin V-FITC/PI-staining based FACS analysis (reference value: 8.5%). It is filed as functional.
A short description of data set [7]: Upregulation of p21 mRNA expression in human primary B-CLL cells at 300 uM after 24 to 48 hrs by qRT-PCR analysis. It is filed as functional, cell-based. For orientation: In qPCR the cycle at which signal appears reflects the starting amount.
The test system of a further data set is B-CLL. In words: Induction of p21 protein level in human primary B-CLL cells at 300 uM after 24 to 48 hrs by Western blot analysis. The data set is classed as functional, cell-based. A digest of the protocol: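 Primary B-CLL patient cells treated 24 or 48 h, lysed and analysed by Western blot using anti-p21 (C-19) antibody to detect p21 protein induction.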
On the technique in general: In western blotting, separated proteins are transferred to a membrane and probed.

The subject of data set [8] is Plasma. Kind of data set: Metabolic stability in BALB/c mouse plasma assessed as compound remaining at 57 mg/kg, sc after >5 hrs by HPLC-MS analysis. It is filed as ADME, organism-based. To be noted: in vivo. A digest of the protocol: (§4)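 Female BALB/c mice, 8 weeks old (n = 12), received one sc dose of 57 mg/kg in 200 μL PBS/25% DMSO. Tail-vein blood was drawn at 1, 2.5, 4, 5.5, 7, 16 and 24 h, and plasma was stored at −80 °C. Plasma (100 μL) was diluted in 300 μL acetonitrile/water/TFA and filtered. It was then analysed by nano-HPLC-MS on a C-18 column, using a 15-min water-to-acetonitrile gradient with 0.1% formic acid.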

For data set [9], the system named is Plasma. In words: Retention time in BALB/c mouse plasma at 57 mg/kg, sc after 4 hrs by HPLC-MS analysis. The data set is classed as ADME, organism-based. The conditions noted are these: in vivo. A digest of the protocol: as §4
Data set [10] deals with Leukemia cell. Kind of data set: Reduction in basal oxygen consumption rate of mitochondria in human leukemia cells at 300 uM after 3 hrs by seahorse analyzer. It is filed as functional. An outline of the steps:
(§5)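 Leukemic cells were treated for 3 h at 300 μM, then plated at 3 × 10^5 cells/well on poly-L-lysine. They were held 1 h at 37 °C without CO2 and run on an XFe96 Mito stress test. Additions were made sequentially: oligomycin 1.0 μM, FCCP 1.0 μM, then antimycin A plus rotenone at 1.0 μM each. OCR was expressed as pmol O2/min and normalized to cell number. Coupling efficiency and spare capacity were calculated after subtracting non-mitochondrial OCR. Data are from six independent experiments.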

The subject of data set [11] is Leukemia cell. In words: Reduction in maximal oxygen consumption rate of mitochondria in human leukemia cells pretreated at 300 uM for 3 hrs followed by FCCP addition by seahorse analyzer. The data set is classed as functional. An outline of the steps:
as §5

Data set [12] concerns Leukemia cell. In words: Reduction in mitochondrial coupling efficiency in human leukemia cells pretreated at 300 uM for 3 hrs followed by antimycin A/rotenone addition by seahorse analyzer. The data set is classed as functional, cell-based. A digest of the protocol: as §5
Data set [13] can be described thus: Cell cycle arrest in human JVM2 cells assessed as accumulation at S phase at 300 uM after 48 hrs by BrdU/PI-staining based FACS analysis (reference value: 40%). To be noted: JVM-2. The data set is classed as functional.
In data set [14] the test system is Plasma. In words: Drug metabolism in BALB/c mouse plasma at 57 mg/kg, sc after >5 hrs by HPLC-MS analysis. It is filed as ADME, organism-based. The conditions noted are these: in vivo. A digest of the protocol: as §4
Data set [15] has as its system Leukemia cell. In words: Reduction in mitochondrial spare respiratory capacity in human leukemia cells pretreated at 300 uM for 3 hrs followed by antimycin A/rotenone addition by seahorse analyzer. The data set is classed as functional, cell-based. An outline of the steps:
as §5

The nature of data set [16]: (§6) Cytotoxicity against human JVM2 cells after 48 hrs by MTT assay. It is filed as functional, cell-based. To be noted: JVM-2, 48 h. An outline of the steps: as §2
The subject of data set [17] is JVM-2. Described as §6. The data set is classed as functional, cell-based. A digest of the protocol:
as §2

The next data set relates to PBMC. Kind of data set: Cytotoxicity against human PBMC cells after 48 hrs by MTT assay. The data set is classed as cell-based. A digest of the protocol: as §2
The nature of data set [18]: (§7) Cytotoxicity against human HL60 cells after 48 hrs by MTT assay. The data set is classed as functional, cell-based. The conditions noted are these: HL-60, 48 h. A digest of the protocol: as §2
The test system of the next data set is HL-60. The data set is described as §7. It is filed as functional, cell-based. An outline of the steps: as §2
Data set [19] in a line: (§8) Cytotoxicity against human Maver1 cells after 48 hrs by MTT assay. The data set is classed as functional, cell-based. The conditions noted are these: Maver1, 48 h. An outline of the steps:
as §2

The subject of the next data set is Maver1. The data set is described as §8. It is filed as functional, cell-based. An outline of the steps:
as §2

Data set [20] can be described thus: Cytotoxicity against human HL60 cells at 30 uM after 48 hrs by MTT assay. It is filed as cell-based. The conditions noted are these: hl-60, 48 h. A digest of the protocol: as §2
The nature of data set [21]: Cytotoxicity against human JVM2 cells at 30 uM after 48 hrs by MTT assay. The data set is classed as cell-based. To be noted: jvm-2, 48 h. An outline of the steps:
as §2

Data set [22] is described as follows: Cytotoxicity against human Maver1 cells at 30 uM after 48 hrs by MTT assay. It is filed as cell-based. To be noted: maver1, 48 h. An outline of the steps:
as §2

Data set [23] in a line: Cytotoxicity against human MEC1 cells at 30 uM after 48 hrs by MTT assay. It is filed as cell-based. The conditions noted are these: mec1, 48 h. An outline of the steps:
as §2

The nature of data set [24]: Cytotoxicity against human MEC2 cells at 30 uM after 48 hrs by MTT assay. The data set is classed as cell-based. The conditions noted are these: mec2, 48 h. An outline of the steps: as §2
Data set [25] is described as follows: Cytotoxicity against human HL60 cells at 3 to 300 uM after 48 hrs by MTT assay. It is filed as cell-based. To be noted: hl-60, 48 h. A digest of the protocol:
as §2

A short description of data set [26]: Cytotoxicity against human MEC1 cells at 3 to 300 uM after 48 hrs by MTT assay. The data set is classed as cell-based. To be noted: mec1, 48 h. A digest of the protocol: as §2
Data set [27] in a line: Cytotoxicity against human JVM2 cells at 3 to 300 uM after 48 hrs by MTT assay. The conditions noted are these: jvm-2, 48 h. It is filed as cell-based. A digest of the protocol:
as §2

Data set [28] is described as follows: Cytotoxicity against human Maver1 cells at 3 to 300 uM uM after 48 hrs by MTT assay. The data set is classed as cell-based. The conditions noted are these: maver1, 48 h. A digest of the protocol: as §2
A short description of data set [29]: Cytotoxicity against human MEC2 cells at 3 to 300 uM after 48 hrs by MTT assay. The data set is classed as cell-based. To be noted: mec2, 48 h. A digest of the protocol:
as §2

The subject of data set [30] is JVM-2. Kind of data set: Induction of apoptosis in human JVM2 cells assessed as early apoptotic cells at 10 mM after 48 hrs by annexin V-FITC/PI-staining based FACS analysis (reference value: 1.6%). The data set is classed as functional. A digest of the protocol:
(§9)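 JVM-2 cells seeded at 1 × 10^6 cells/mL in RPMI-1640 with 10% FBS and treated 48 h. Annexin V-FITC/PI staining read by flow cytometry, giving percentage of apoptotic leukemic cells. Mean ± SD of at least three independent experiments; p < 0.05 versus untreated cultures.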

The test system of data set [31] is JVM-2. Kind of data set: Induction of apoptosis in human JVM2 cells assessed as late apoptotic cells at 10 mM after 48 hrs by annexin V-FITC/PI-staining based FACS analysis (reference value: 11%). The data set is classed as functional. A digest of the protocol:
as §9

Data set [32] can be described thus: Induction of apoptosis in human primary B-CLL cells assessed as early apoptotic cells at 30 mM after 48 hrs by annexin V-FITC/PI-staining based FACS analysis (reference value: 10.7%). It is filed as functional.
The nature of data set [33]: Induction of apoptosis in human primary B-CLL cells assessed as late apoptotic cells at 30 mM after 48 hrs by annexin V-FITC/PI-staining based FACS analysis (reference value: 8.5%). It is filed as functional.
Data set [34] can be described thus: Cell cycle arrest in human JVM2 cells assessed as accumulation at S phase at 30 mM after 48 hrs by BrdU/PI-staining based FACS analysis (reference value: 40%). The data set is classed as functional. To be noted: JVM-2.

Consider `O=C(NCCN(CCNC(=O)C(Cl)Cl)CCNC(=O)C(Cl)Cl)C(Cl)Cl`, for which the negative logarithm of the IC50 (pIC50) is 3.40 in [1]; 3.43 in data set [2]; 3.39 in [16]; 2.90 in the data set on PBMC; 3.47 in data set [18]; 3.26 in data set [19]. The Activity result with MEC1 was “Dose-dependent effect”; in the data set with MEC2, “Dose-dependent effect”; in the data set on JVM-2 [3], 1.1%; in the data set on JVM-2 [4] it was 25.5%; in [5], 14.4%; in data set [6] it was 42.8%. Moreover, the Activity was 22% in data set [13], “Dose-dependent effect” with JVM-2 [17], “Dose-dependent effect” with HL-60 and “Dose-dependent effect” in the data set on Maver1. In addition, the outcome (in data set [7]; in the data set on B-CLL; in the data set with Leukemia cell [10]; in the data set with Leukemia cell [11]; in the data set on Leukemia cell [12]; in the data set with Leukemia cell [15]) was Active. The Stability result in the data set with Plasma [8] is on record as “Stable”. The Retention_time in the data set on Plasma [9] was 0.455 min. In addition, the Drug metabolism result in the data set with Plasma [14] was “metabolite_notdetected”.

In the case of `CC(=O)OCC(COC(C)=O)(COC(C)=O)NC(=O)CCCCC[P+](c1ccccc1)(c1ccccc1)c1ccccc1.[Br-]`, the Activity result in [20], in data set [21], in data set [22], in data set [23] and in [24] was “Toxic” throughout.

Consider `CC(C)(C)OC(=O)NCCN(CCNC(=O)OC(C)(C)C)CCNC(=O)OC(C)(C)C`, for which the Activity result in data set [25] was “Non-toxic”; in [26], “Non-toxic”; in data set [27] it was “Non-toxic”; in data set [28], “Non-toxic”; in [29], “Non-toxic”; in the data set with JVM-2 [3], 1.3%. The Activity in the data set with JVM-2 [4] was found to be 10.9%; in [13], 41%.

Consider `CC(C)(C)OC(=O)NCC[N+](C)(CCNC(=O)OC(C)(C)C)CCNC(=O)OC(C)(C)C.[I-]`, for which the Activity entry in data set [25], in data set [26], in data set [27], in data set [28] and in [29] was “Non-toxic” each time.

Turning to `O=C(O)C(Cl)Cl` [DICHLOROACETIC ACID], the negative-log IC50 (pIC50) in data set [1] is 2.08; in data set [2], 1.91; in [16], 1.94; in [18] it was 1.86; in [19], 1.93. The Activity in the data set on JVM-2 [30] was found to be 2.8%; with JVM-2 [31], 26.8%; in data set [32], 20.7%; in [33] it was 45.4%; in [34], 15%. Moreover, the outcome (in data set [7]; in the data set with B-CLL) was Active.

For `C[N+](CCNC(=O)C(Cl)Cl)(CCNC(=O)C(Cl)Cl)CCNC(=O)C(Cl)Cl`, in the data set on Leukemia cell [10], the outcome was inactive.
